Data set [1] concerns the target T1, Free fatty acid receptor 1 (Homo sapiens, UniProt O14842). Put plainly: Agonist activity at human FFA1 receptor expressed in human 1321N1 cells assessed as calcium mobilization by fluorescence spectrophotometry. The format is functional, cell-based. In general terms: Calcium assays in cells follow changes in intracellular calcium, usually with a dye or a luminescent sensor.

Data set [2] addresses T1, Free fatty acid receptor 1. In words: Agonist activity at human FFA1 receptor expressed in human 1321N1 cells assessed as calcium mobilization by fluorescence spectrophotometry relative to 10 uM TUG-20. The format is functional, cell-based. In short, it runs like this:
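Human FFA1 stably expressed in 1321N1 cells kept under G418 selection, 30000–40000 cells/well. After 24 h, washed in Krebs-HEPES pH 7.4 and loaded 1 h at 37 °C with 1.5 μM Oregon Green 488 BAPTA-1/AM. Compound injected at 10-fold concentration at 37 °C; fluorescence ex 485/em 520 nm over 50 × 0.4 s. Efficacy as % of maximal response to 10 μM TUG-20.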

Data set [3] in a line: Apparent permeability across methotrexate treated human HT-29 cells. Format: ADME, cell-based. In short, it runs like this: (§1)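 HT29-MTX mucus-producing cells, passage 32, grown 23 days (TEER > 750 Ω cm²). Compound at 100 μM (10 mM DMSO stock diluted 1:100 in buffer). […] Non-permeated drug measured for recovery. Monolayer integrity checked by 20 μM carboxyfluorescein after 1 h and TEER.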

Data set [4] in a line: Permeability across methotrexate treated human HT-29 cells assessed as compound recovery. Particulars: read-out: Activity. The format is ADME, cell-based. The method, boiled down: as §1
In data set [5] the target is CYP3A4 (Homo sapiens, UniProt P08684). In words: Inhibition of CYP3A4 at 10 uM. Format: ADME.
The nature of data set [6]: Apparent permeability from apical to basolateral side of human Caco2/TC7 cells. The format is ADME, cell-based. Conditions: Caco-2. The method, boiled down:
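Caco-2 TC7 monolayers, apical to basolateral transport at pH 6.5 apical/7.4 basolateral.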
On the technique in general: Caco-2 cells form a polarised layer with tight junctions and transporters.

Data set [7] in a line: Chemical stability of the compound in PBS at 37 degC for 12 days. Format: physicochemical. Conditions: read-out: Stability. In short, it runs like this: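 Stability followed in PBS at 37 °C over 12 days.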
Data set [8] deals with CYP2C9 (Homo sapiens, UniProt P11712). In words: Inhibition of CYP2C9 at 10 uM. The format is ADME.
Data set [9] is described as follows: Plasma protein binding in human. The format is ADME, cell-free. Conditions: read-out: PPB (converted).
Data set [10] has as its target CYP2C19 (Homo sapiens, UniProt P33261). Put plainly: Inhibition of CYP2C19 at 10 uM. The format is ADME.
A short description of data set [11]: Octanol-water partition coefficient, log D of the compound at pH 7.4 by HPLC analysis. Format: physicochemical. In short, it runs like this: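 Distribution between n-octanol and water (PBS), pH 7.4, determined experimentally.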
Data set [12] can be described thus: Inhibition of P-glycoprotein at 100 uM. In short, it runs like this:
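P-glycoprotein inhibition tested at 100 μM compound.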

Data set [13] can be described thus: Aqueous solubility of the compound in PBS at pH 7.4. Format: physicochemical. The method, boiled down:
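Solubility measured in PBS at pH 7.4.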

In data set [14] the test system is Liver. Put plainly: Metabolic stability in human liver S9 fraction. The format is ADME, subcellular.
In data set [15] the target is CYP2D6 (Homo sapiens, UniProt P10635). In words: Inhibition of CYP2D6 at 10 uM. The format is ADME.
Data set [16] deals with T2, CYP1A2 (Homo sapiens, UniProt P05177).
T2 sequence (P05177 whole entry): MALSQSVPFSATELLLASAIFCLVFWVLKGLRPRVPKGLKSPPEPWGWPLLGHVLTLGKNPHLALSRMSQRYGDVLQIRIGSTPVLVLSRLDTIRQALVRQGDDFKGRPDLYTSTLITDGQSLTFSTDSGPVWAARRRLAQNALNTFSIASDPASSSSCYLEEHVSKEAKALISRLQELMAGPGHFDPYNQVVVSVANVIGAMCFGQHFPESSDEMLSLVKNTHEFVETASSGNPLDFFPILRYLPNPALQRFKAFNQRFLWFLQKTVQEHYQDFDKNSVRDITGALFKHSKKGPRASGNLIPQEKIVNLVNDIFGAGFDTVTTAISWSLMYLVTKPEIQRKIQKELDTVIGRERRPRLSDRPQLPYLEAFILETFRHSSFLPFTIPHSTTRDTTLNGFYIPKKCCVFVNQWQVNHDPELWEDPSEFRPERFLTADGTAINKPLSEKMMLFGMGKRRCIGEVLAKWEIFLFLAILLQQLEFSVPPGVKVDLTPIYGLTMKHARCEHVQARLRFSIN
Put plainly: Inhibition of CYP1A2 at 10 uM. Format: ADME.

A short description of data set [17]: Octanol-phosphate buffer partition coefficient, log D of the compound at pH 7.4 by HPLC analysis. Format: physicochemical.

≈ marks a conversion by molar mass, not a printed value.

T1 sequence (O14842 whole entry): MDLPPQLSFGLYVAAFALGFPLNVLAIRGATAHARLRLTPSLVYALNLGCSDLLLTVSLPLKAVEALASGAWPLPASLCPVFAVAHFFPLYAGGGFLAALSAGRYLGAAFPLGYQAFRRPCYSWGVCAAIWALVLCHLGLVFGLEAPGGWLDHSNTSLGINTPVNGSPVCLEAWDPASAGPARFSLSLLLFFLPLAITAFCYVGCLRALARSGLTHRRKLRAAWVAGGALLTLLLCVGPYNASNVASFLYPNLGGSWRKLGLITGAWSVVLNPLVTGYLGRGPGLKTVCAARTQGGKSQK
CYP2D6, sequence (P10635 whole entry): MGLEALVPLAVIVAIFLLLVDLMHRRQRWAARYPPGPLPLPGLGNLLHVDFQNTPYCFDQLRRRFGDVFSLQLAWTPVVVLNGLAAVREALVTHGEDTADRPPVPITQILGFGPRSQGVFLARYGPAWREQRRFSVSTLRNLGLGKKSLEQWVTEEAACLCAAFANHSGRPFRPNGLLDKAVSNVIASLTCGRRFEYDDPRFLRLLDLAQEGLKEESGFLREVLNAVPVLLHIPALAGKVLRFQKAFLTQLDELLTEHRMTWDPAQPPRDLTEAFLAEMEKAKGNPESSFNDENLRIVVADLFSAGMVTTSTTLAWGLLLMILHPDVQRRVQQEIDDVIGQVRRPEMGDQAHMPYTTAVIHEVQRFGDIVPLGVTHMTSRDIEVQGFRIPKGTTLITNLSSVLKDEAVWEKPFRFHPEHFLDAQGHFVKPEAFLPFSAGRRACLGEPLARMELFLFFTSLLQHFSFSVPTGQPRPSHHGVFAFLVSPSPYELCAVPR
CYP2C9, sequence (P11712 whole entry): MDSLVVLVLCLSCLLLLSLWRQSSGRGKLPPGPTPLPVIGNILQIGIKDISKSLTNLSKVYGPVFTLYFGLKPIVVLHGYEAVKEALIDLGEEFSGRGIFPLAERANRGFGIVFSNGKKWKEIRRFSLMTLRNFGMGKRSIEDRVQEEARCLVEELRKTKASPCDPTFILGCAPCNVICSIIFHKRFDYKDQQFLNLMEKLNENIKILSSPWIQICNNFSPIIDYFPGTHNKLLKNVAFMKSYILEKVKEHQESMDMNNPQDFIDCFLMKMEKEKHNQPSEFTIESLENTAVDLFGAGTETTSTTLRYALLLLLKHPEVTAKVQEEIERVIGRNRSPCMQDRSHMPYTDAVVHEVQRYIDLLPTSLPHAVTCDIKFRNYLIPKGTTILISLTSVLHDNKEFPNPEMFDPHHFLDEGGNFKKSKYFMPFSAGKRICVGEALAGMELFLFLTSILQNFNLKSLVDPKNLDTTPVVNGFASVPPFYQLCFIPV
CYP3A4, sequence (P08684 whole entry): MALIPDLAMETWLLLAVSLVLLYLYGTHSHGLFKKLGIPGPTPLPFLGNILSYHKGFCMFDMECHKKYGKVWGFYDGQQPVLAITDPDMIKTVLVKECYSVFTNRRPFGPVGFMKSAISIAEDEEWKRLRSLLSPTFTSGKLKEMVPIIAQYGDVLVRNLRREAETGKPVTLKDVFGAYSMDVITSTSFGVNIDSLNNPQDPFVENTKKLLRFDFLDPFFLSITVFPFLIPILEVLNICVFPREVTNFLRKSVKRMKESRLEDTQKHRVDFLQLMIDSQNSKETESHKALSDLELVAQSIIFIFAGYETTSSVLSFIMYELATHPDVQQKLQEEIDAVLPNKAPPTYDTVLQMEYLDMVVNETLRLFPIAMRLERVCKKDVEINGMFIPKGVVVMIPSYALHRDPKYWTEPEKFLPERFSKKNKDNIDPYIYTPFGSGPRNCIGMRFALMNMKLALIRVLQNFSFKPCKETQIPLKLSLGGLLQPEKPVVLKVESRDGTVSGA
CYP2C19, sequence (P33261 whole entry): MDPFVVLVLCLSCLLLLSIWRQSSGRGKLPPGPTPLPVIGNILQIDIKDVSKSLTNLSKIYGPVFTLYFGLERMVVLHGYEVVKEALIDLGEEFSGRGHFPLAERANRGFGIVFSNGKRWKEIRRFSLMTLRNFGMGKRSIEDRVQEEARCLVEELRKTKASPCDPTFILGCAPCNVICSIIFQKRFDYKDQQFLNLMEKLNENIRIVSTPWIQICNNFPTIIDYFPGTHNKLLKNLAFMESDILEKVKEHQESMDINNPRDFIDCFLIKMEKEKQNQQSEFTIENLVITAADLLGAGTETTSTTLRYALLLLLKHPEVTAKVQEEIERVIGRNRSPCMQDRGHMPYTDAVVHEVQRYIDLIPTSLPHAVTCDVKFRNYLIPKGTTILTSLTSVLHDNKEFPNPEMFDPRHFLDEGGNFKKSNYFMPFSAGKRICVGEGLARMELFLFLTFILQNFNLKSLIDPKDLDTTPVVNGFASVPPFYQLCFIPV

As for `O=C(O)CCc1ccc(C#Cc2cccs2)cc1`, the EC50 (in general, the concentration giving half of the maximal effect) in data set [1] is 251 nM. For the same compound, in data set [2], the Efficacy came out at 97%.

`O=C(O)CCc1ccc(C#Cc2ccnc(F)c2)cc1`: in data set [1], the 50% effective concentration (EC50) is 513 nM. In addition, the Efficacy in data set [2] came to 98%.

As to `COc1nccc(C#Cc2ccc(CCC(=O)O)cc2)n1`, the EC50 in data set [1] is 9550 nM. Further, in [2], the Efficacy was 109%.

As to `O=C(O)CCc1ccc(C#Cc2ccnc3cc(Cl)ccc23)cc1`, the concentration giving a half-maximal response (EC50) in [1] is 79.4 nM. The Efficacy in data set [2] was found to be 125%.

`O=C(O)CCc1ccc(C#Cc2ccnc(Oc3ccccc3)c2)cc1`: the EC50 in data set [1] is 479 nM. Moreover, the Efficacy in data set [2] turned out to be 94%.

`Cc1c(C#Cc2ccc(CCC(=O)O)cc2)ccnc1Cl`: the concentration giving a half-maximal response (EC50) in data set [1] is 135 nM. Moreover, in data set [2], the Efficacy was determined as 101%.

Regarding `COc1cc(C#Cc2ccc(CCC(=O)O)cc2)ccn1`, the 50% effective concentration (EC50) in data set [1] is 525 nM. Also, the Efficacy in [2] amounted to 98%.

With `Cc1c(C#Cc2ccc(CCC(=O)O)cc2)ccnc1F`, the EC50 in [1] is 120 nM. In addition, in [2], the Efficacy turned out to be 101%.

Turning to `Cc1cccc(C#Cc2ccc(CCC(=O)O)cc2)n1`, in data set [1], the half-maximal effective concentration (EC50) was 6170 nM. The Efficacy in data set [2] came to 108%.

Take `Cc1ccccc1-c1cc(C#Cc2ccc(CCC(=O)O)cc2)ccn1`: in data set [1], the concentration for a half-maximal effect (EC50) is 1070 nM. Further, in data set [2], the Efficacy was 92%.

With `Cc1cnc(Cl)nc1C#Cc1ccc(CCC(=O)O)cc1`, the 50% effective concentration (EC50) in data set [1] is 4270 nM. Also, the Efficacy in data set [2] was 121%.

With `O=C(O)CCc1ccc(C#Cc2ccc(Cl)nc2)cc1`, the concentration for a half-maximal effect (EC50) in data set [1] is 708 nM. The Efficacy in data set [2] was 98%.

On to `O=C(O)CCc1ccc(C#Cc2ccnc(Cl)n2)cc1`, for which the EC50 in data set [1] is 9120 nM. Moreover, the Efficacy in data set [2] stood at 131%.

In the case of `O=C(O)CCc1ccc(C#Cc2ccncc2)cc1`, the EC50 in data set [1] is 4070 nM. In addition, the Efficacy in [2] turned out to be 100%.

Consider `O=C(O)CCc1ccc(C#Cc2ccnc(Cl)c2)cc1`, for which the EC50 in data set [1] was 295 nM. For the same compound, the Efficacy in data set [2] was 94%.

In the case of `Cc1cc(C#Cc2ccc(CCC(=O)O)cc2)ccn1`, the Efficacy in data set [2] came out at 102%.

`O=C(O)C1CC1c1ccc(C#Cc2cc(Cl)nc(Cl)c2)cc1` (racemic): in data set [2], the Efficacy worked out at 96%.

On to `Cc1ccsc1C#Cc1ccc(CCC(=O)O)cc1`, for which the EC50 in [1] is 75.9 nM. Besides, the Efficacy in [2] amounted to 100%.

Take `Cc1cnc(F)c(C#Cc2ccc(CCC(=O)O)cc2)c1`: in data set [1], the half-maximal effective concentration (EC50) is 661 nM. In data set [2], the Efficacy is 98%.

In the case of `O=C(O)CCc1ccc(C#Cc2ccnc(-c3ccccc3)c2)cc1`, in [1], the EC50 was 186 nM. Besides, the Efficacy in [2] came out at 97%.

Take `O=C(O)CCc1ccc(C#Cc2cncs2)cc1`: in [1], the concentration giving a half-maximal response (EC50) was 3890 nM. In addition, the Efficacy in data set [2] amounted to 99%.

In the case of `O=C(O)CCc1ccc(C#Cc2ccccn2)cc1`, the EC50 in data set [1] is 13200 nM. For the same compound, the Efficacy in data set [2] was 98%.

Consider `CC(C(=O)O)c1cccc(C(=O)c2ccccc2)c1` (centres undefined) [KETOPROFEN], for which the Papp (as a rule, the rate of passage across a membrane or cell layer, normalised by area and donor concentration) in [3] is 15.1 ×10⁻⁶ cm/s. Moreover, in data set [4], the recovery amounted to 80%.

On to `Cc1cc(C#Cc2ccc(CCC(=O)O)cc2)nc(Cl)n1`, for which the EC50 in data set [1] was 2750 nM. In addition, in [2], the Efficacy stood at 110%.

With `O=C(O)CCc1ccc(C#Cc2ncccc2[N+](=O)[O-])cc1`, the Efficacy in [2] amounted to 87%.

In the case of `O=C(O)CCc1ccc(C#Cc2ccnc(Cl)c2Cc2ccccc2)cc1`, in [1], the concentration giving a half-maximal response (EC50) is 794 nM. Moreover, in data set [2], the Efficacy worked out at 101%.

On to `Cc1c(C#Cc2ccc(CCC(=O)O)cc2)cc(Cl)nc1Cl`, for which, in data set [1], the concentration giving a half-maximal response (EC50) was 43.7 nM. The Efficacy in data set [2] was determined as 91%.

For the compound `O=C(O)CCc1ccc(C#Cc2cccnc2Cl)cc1`, the EC50 in data set [1] is 603 nM. Also, the Efficacy in data set [2] was 91%.

`Cc1cnc(F)cc1C#Cc1ccc(CCC(=O)O)cc1`: the concentration for a half-maximal effect (EC50) in data set [1] was 178 nM. Moreover, the Efficacy in data set [2] is 99%.

As for `C=CCc1c(C#Cc2ccc(CCC(=O)O)cc2)ccnc1Cl`, in data set [1], the EC50 was 316 nM. Moreover, the Efficacy in data set [2] was 97%.

`O=C(O)CCc1ccc(C#Cc2cccnc2)cc1`: the EC50 in [1] is 6030 nM. The Efficacy in data set [2] stood at 96%.

Take `Cc1ccccc1C#Cc1ccc(CCC(=O)O)cc1`: the inhibition (in general, the relative decrease from the control value, in per cent) at 10 µM in [5] is -4%; in data set [8], -25%; in [10] it was -1%; in [15], 0%; in [16], -8%. In data set [6], the Papp A→B (commonly the apparent permeability from the apical to the basolateral side of a cell layer) worked out at 87 ×10⁻⁶ cm/s. In addition, the remaining at 288 h in data set [7] came to 99.9%. For the same compound, in data set [9], the fraction unbound was 0.023. Besides, the EC50 in [1] was 45.7 nM. For the same compound, the Efficacy in data set [2] was found to be 102%. The pH-dependent lipophilicity (logD) in data set [11] and in data set [17] was 2.34 in each case. In data set [12], the inhibition turned out to be 6.6%. Moreover, the solubility (as a rule, the dissolved amount per volume that the medium holds) in data set [13] was found to be 174 µM (≈ 46 µg/mL). The compound also gave a Stability in data set [14] of 26%.
